ChEMBL document CHEMBL1131622, “(+/-)-trans-2-[3-methoxy-4-(4-chlorophenylthioethoxy)-5-(N-methyl-N- hydroxyureidyl)methylphenyl]-5-(3,4, 5-trimethoxyphenyl)tetrahydrofuran (CMI-392), a potent dual 5-lipoxygenase inhibitor and platelet-activating factor receptor antagonist” (J Med Chem, 1998)
Several values for one entry are separate records, joined by “and”; a condition that tells them apart may be missing. Equal values may be shown once.

What was measured:
[1] = organism: Homo sapiens; experiment: (§1) Compound was evaluated for inhibiting production of LTB4 in calcium Ionophore (A23187) activated human whole blood.; format: functional
Outline: (§2)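 Heparinized human whole blood (1 mL) preincubated with compound in DMSO 15 min at 37 °C, then stimulated with A23187 (50 μM final) 30 min at 37 °C; plasma LTB4 measured by EIA. IC50 by regression; percent inhibition also reported at 3 μM.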

[2] = target: T1, Polyunsaturated fatty acid 5-lipoxygenase (Rattus norvegicus, UniProt P12527); experiment: Inhibition of 5-lipoxygenase mediated conversion of [14C]arachidonic acid to leukotrienes in RBL-2H3 cells; format: cell-based
T1 sequence (P12527 whole entry): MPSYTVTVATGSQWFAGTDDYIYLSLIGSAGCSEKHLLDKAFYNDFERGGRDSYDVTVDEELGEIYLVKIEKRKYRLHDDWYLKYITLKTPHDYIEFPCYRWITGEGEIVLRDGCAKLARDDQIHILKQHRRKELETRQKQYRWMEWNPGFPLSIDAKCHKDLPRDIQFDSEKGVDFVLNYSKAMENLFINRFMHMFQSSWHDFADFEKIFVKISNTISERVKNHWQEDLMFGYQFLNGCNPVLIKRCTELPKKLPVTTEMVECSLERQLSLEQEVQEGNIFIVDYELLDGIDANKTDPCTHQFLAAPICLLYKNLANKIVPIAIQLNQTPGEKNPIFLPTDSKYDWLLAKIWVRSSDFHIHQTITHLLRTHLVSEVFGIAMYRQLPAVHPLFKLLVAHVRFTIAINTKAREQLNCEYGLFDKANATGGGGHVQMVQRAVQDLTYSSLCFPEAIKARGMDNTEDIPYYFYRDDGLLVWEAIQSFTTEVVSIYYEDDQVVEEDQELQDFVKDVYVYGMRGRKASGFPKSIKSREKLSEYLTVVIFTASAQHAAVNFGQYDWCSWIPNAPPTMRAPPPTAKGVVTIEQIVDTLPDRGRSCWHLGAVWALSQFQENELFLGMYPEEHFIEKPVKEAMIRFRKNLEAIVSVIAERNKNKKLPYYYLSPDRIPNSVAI
Outline: (§3)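 Lysate plus compound (DMSO) in buffer with 0.1 M NaCl, 0.7 mM CaCl2, 20 min room temperature, then [14C]AA substrate mix 5 min 37 °C. Products extracted, resolved by silica TLC, autoradiography/densitometry; IC50 by regression.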

[3] = target: Platelet-activating factor receptor (Homo sapiens, UniProt P25105); experiment: Displacement of [3H]PAF from PAF receptor of human platelet membranes
Sequence of Platelet-activating factor receptor (P25105 whole entry): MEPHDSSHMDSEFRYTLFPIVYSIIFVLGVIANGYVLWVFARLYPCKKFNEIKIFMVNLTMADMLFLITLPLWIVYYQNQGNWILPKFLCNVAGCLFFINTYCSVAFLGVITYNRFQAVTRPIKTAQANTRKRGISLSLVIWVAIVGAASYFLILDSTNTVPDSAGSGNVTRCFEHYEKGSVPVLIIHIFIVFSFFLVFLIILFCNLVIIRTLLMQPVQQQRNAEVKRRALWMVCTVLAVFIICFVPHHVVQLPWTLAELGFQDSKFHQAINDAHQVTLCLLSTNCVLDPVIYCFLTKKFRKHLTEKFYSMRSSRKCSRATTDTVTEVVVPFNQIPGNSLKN

[4] = system: Mus musculus; experiment: In vivo inhibition against PAF induced hemoconcentration in mice at a concentration of 3 mg/kg; format: functional
Outline: (§4)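 Mice given compound iv at 3 mg/kg in 0.5% DMSO saline, then PAF (10 μg, in 0.25% BSA/saline) iv by tail vein 15 min later. Tail blood taken 15 min after PAF for hematocrit; percent inhibition relative to vehicle control.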

[5] = system: Mus musculus; experiment: In vivo inhibition against arachidonic acid induced ear Edema in mice at a concentration of 3 mg/kg; format: functional
Outline: (§5)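 Compound given iv at 3 mg/kg in 0.5% DMSO saline 15 min before topical arachidonic acid (0.5 mg in acetone/pyridine/water 97:2:1) on both ears of mice. Sacrifice at 1 h; 7-mm ear punches weighed, edema as mean wet weight.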

[6] = target: T1, Polyunsaturated fatty acid 5-lipoxygenase; experiment: 5-lipoxygenase inhibitory activity determined by measuring the conversion of [14C]arachidonic acid to leukotrienes in RBL-2H3 cell using thin-layer chromatography.; format: cell-based; outline: as §3
[7] = organism: Homo sapiens; experiment: as §1; format: functional; set-up: concentration or dose not given beside the values; outline: as §2
[8] = In vivo activity against platelet activating factor (PAF)-induced hemoconcentration in mouse.; format: functional; outline: as §4
[9] = system: Mus musculus; experiment: (§6) In vivo activity against acute TPA-induced ear edema in mouse.; format: functional
Outline: (§7)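 Mice, 8 per group, TPA in acetone (10 μL) applied topically to both ear surfaces with or without drug. Sacrifice at 6 h; punch biopsies weighed, MPO measured spectrophotometrically in homogenized tissue, histology also done; compared with maximal control.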

[10] = Half-life was determined; format: ADME; details: human
[11] = system: Mus musculus; experiment: as §6; format: functional; outline: as §7; remark: listed apart in the source
[12] = system: Mus musculus; experiment: In vivo activity against arachidonic acid induced ear edema in mouse.; format: functional; outline: as §5
[13] = organism: Homo sapiens; experiment: In vitro inhibition of LTB4 production in human whole blood; format: functional; outline: as §2
[14] = system: Mus musculus; experiment: In vivo activity against chronic TPA-induced ear edema in mouse.; format: functional
Outline: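 Mice, 8 per group, TPA in acetone (10 μL) applied topically to both ears once a day every 2 days for 10 days. Drug applied topically twice daily over the last 3 days. Punch biopsies weighed; MPO measured spectrophotometrically; histology also done.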

Row | SMILES | IC50 [1] [nM] | IC50 [2] [nM] | IC50 [3] [nM] | inhibition in vivo at 3 mg/kg [4] [%] | inhibition in vivo at 3 mg/kg [5] [%] | Inhibition [7] [%] | further results
1 | CC(C#Cc1ccc(Oc2ccc(F)cc2)o1)N(O)C(N)=O (stereo not drawn) | 100 | 298 | – | – | – | – | –
2 | CCCCN(O)C(=O)Nc1cc([C@@H]2CC[C@@H](c3cc(OC)c(OC)c(OC)c3)O2)cc(OC)c1OCCS(=O)(=O)c1c(F)c(F)cc(F)c1F (racemic) | – | 520 | 285 | 50 | 12 | – | –
3 | CCCCN(O)C(=O)NCc1cc([C@@H]2CC[C@@H](c3cc(OC)c(OC)c(OC)c3)O2)cc(OC)c1OCCSc1ccc(Cl)cc1 (racemic) | – | – | 167 | – | – | 26 | –
4 | CC(c1cc2ccccc2s1)N(O)C(N)=O (stereo not drawn) [ZILEUTON] | – | – | – | – | – | 1 | –
5 | CCCCN(O)C(=O)Nc1cc([C@@H]2CC[C@@H](c3cc(OC)c(OC)c(OC)c3)O2)cc(OC)c1OCCC | 3500 | – | – | – | – | – | –
6 | CCCCN(O)C(=O)Nc1cc([C@@H]2CC[C@@H](c3cc(OC)c(OC)c(OC)c3)O2)cc(OC)c1OCCSc1ccc(OC)cc1 (racemic) | – | 71 | 39 | 24 | 3 | 32 | –
7 | CCCCN(O)C(=O)Nc1cc([C@@H]2CC[C@@H](c3cc(OC)c(OC)c(OC)c3)O2)cc(OC)c1OCCSc1ccc(Cl)c(Cl)c1 (racemic) | – | 17 | 45 | 26 | 26 | 61 | –

Now from value to molecule, other results behind:

Row | IC50 [1] [nM] | IC50 [2] [nM] | IC50 [3] [nM] | SMILES | inhibition in vivo at 3 mg/kg [4] [%] | inhibition in vivo at 3 mg/kg [5] [%] | Inhibition [7] [%] | further results
8 | 1200 | 19 | 21 | CCCCN(O)C(=O)Nc1cc([C@@H]2CC[C@@H](c3cc(OC)c(OC)c(OC)c3)O2)cc(OC)c1OCCSc1ccc(Br)cc1 (racemic) | – | – | – | –
9 | 6500 | – | 20 | CCCCN(O)C(=O)Nc1cc([C@@H]2CC[C@@H](c3cc(OC)c(OC)c(OC)c3)O2)cc(OC)c1OCCSc1ccc(Cl)cc1 (racemic) | 43 | 39 | – | IC50 [6]: 58 nM
10 | 7500 | 43 | 22 | CCCCN(O)C(=O)Nc1cc([C@@H]2CC[C@@H](c3cc(OC)c(OC)c(OC)c3)O2)cc(OC)c1OCCSc1cccc(Br)c1 (racemic) | 28 | 40 | – | –
11 | – | 161 | 25 | CCCCN(O)C(=O)Nc1cc([C@@H]2CC[C@@H](c3cc(OC)c(OC)c(OC)c3)O2)cc(OC)c1OCCS(=O)(=O)c1ccccc1Br (racemic) | 60 | – | 19 | –
12 | 7800 | 100 | 10 | COc1cc([C@@H]2CC[C@@H](c3cc(OC)c(OC)c(OC)c3)O2)cc(CNC(=O)N(C)O)c1OCCSc1ccc(Cl)cc1 (racemic) | 56 | 46 | – | ED50 [8]: 2.2 mg/kg; ED50 [9]: 269 ug ear-1; half-life [10]: 30 min; ED50 [11]: 299 ug ear-1; ED50 [12]: 1.8 mg/kg; IC50 [13]: 7800 nM; ED50 [14]: 552 ug ear-1 and 580 ug ear-1
13 | – | 33 | 23 | CCCCN(O)C(=O)Nc1cc([C@@H]2CC[C@@H](c3cc(OC)c(OC)c(OC)c3)O2)cc(OC)c1OCCSc1ccccc1Br (racemic) | 34 | 26 | 48 | –
14 | – | 118 | 2 | CCCCN(O)C(=O)Nc1cc([C@@H]2CC[C@@H](c3cc(OC)c(OC)c(OC)c3)O2)cc(OC)c1OCCSc1c(F)c(F)cc(F)c1F (racemic) | 59 | 30 | 3 | –
15 | – | – | 38 | CCCCN(O)C(=O)Nc1cc([C@@H]2CC[C@@H](c3cc(OC)c(OC)c(OC)c3)O2)cc(OC)c1OCCS(=O)(=O)c1ccc(Br)cc1 (racemic) | 29 | 35 | 72 | –
